Results on one compound are retold here after ChEMBL document CHEMBL5705899 (Biochem J, 2014).

Calls of active or inactive are those of the source. The calls are words filed in the database; no cut-off is given here.

Assay [1] concerns the target Receptor-type tyrosine-protein kinase FLT3 (Homo sapiens) (UniProt P36888). The experiment in a line: Inhibition of human FLT3 at 1 uM using Poly(Ala,Glu,Lys,Tyr) as substrate in presence of 33P-ATP by ProQinase assay.
The target of assay [2] is Insulin receptor-related protein (Homo sapiens) (UniProt P14616). The experiment in a line: Inhibition of recombinant human N-terminal His6-tagged IRR (944 to 1236 residues) expressed in baculovirus infected Sf21 cells assessed as remaining activity at 1 uM using MBP as substrate incubated for 30 mins in presence of [gamma-33P]ATP by filter binding method relative to control.

Assay [3] has as its target Homeodomain-interacting protein kinase 3 (Homo sapiens) (UniProt Q9H422). The experiment in a line: Inhibition of human HIPK3 at 1 uM using RBER-CHKtide as substrate in presence of 33P-ATP by ProQinase assay.
In assay [4] the target is Serine/threonine-protein kinase PAK 1 (Homo sapiens) (UniProt Q13153). The experiment in a line: Inhibition of human PAK1 at 1 uM using RBER-CHKtide as substrate in presence of 33P-ATP by ProQinase assay.
Serine/threonine-protein kinase PAK 1 (Homo sapiens), sequence (Q13153 whole entry): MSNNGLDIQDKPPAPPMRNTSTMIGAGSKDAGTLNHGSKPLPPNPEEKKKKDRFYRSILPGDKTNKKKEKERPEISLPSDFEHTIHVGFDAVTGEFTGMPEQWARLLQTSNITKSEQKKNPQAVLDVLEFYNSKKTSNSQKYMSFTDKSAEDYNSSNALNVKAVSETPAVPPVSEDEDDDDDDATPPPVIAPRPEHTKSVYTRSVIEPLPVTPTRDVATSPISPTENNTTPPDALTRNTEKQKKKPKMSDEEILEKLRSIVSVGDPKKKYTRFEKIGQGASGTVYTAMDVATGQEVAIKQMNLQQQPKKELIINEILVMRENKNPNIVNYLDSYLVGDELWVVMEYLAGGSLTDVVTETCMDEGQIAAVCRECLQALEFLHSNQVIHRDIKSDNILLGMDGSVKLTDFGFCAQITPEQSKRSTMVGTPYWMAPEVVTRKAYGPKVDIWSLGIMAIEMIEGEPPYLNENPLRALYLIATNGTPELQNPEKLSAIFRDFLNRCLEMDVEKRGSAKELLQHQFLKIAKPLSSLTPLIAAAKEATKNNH
Assay [5] deals with Mast/stem cell growth factor receptor Kit (Homo sapiens) (UniProt P10721). The experiment in a line: Inhibition of human KIT at 1 uM using polyEY as substrate in presence of 33P-ATP by ProQinase assay.
Mast/stem cell growth factor receptor Kit (Homo sapiens), sequence (P10721 whole entry): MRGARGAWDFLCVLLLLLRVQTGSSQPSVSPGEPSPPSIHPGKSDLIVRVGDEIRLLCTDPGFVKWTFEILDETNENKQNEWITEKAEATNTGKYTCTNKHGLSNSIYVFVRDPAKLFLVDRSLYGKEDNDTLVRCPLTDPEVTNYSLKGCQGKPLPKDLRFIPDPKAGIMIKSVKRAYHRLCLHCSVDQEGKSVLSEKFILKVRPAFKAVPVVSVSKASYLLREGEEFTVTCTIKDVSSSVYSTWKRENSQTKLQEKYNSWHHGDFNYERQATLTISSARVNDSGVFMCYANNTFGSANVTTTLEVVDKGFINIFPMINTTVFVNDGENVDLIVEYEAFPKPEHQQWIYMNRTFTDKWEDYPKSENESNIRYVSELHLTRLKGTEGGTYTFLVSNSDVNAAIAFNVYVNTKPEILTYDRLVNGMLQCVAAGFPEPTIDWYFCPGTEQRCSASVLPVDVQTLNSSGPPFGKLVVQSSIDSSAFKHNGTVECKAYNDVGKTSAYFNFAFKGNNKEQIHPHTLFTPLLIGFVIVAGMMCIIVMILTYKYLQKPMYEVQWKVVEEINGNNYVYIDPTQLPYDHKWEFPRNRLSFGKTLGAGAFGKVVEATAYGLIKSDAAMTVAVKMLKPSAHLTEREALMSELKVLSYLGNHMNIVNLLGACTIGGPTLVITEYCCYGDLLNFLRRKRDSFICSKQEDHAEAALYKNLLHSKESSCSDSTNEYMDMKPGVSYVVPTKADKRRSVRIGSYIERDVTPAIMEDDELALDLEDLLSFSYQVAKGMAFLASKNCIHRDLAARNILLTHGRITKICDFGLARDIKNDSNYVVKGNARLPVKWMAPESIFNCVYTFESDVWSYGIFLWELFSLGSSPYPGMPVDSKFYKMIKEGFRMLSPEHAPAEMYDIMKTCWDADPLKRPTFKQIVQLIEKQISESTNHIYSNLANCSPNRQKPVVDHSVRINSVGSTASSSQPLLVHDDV
The target of assay [6] is Serine/threonine-protein kinase pim-3 (Homo sapiens) (UniProt Q86V86). The experiment in a line: Inhibition of human PIM3 at 1 uM using RBER-GSK3 as substrate in presence of 33P-ATP by ProQinase assay.
Assay [7] deals with LKB1-STRAD-MO25 complex (Homo sapiens) (UniProt Q15831+Q7RTN6+Q9Y376). The experiment in a line: Inhibition of recombinant human N-terminal His6-tagged LKB1 (1 to 433 residues)/MO25 (1 to 341 residues)/STRAD (1 to 431 residues) expressed in baculovirus infected Sf21 cells assessed as remaining activity at 1 uM using LSNLYHQGKFLQTFCGSPLYRRR as substrate incubated for 30 mins in presence of [gamma-33P]ATP by filter binding method relative to control.

The target of assay [8] is Mitogen-activated protein kinase kinase kinase 2 (Homo sapiens) (UniProt Q9Y2U5). The experiment in a line: Inhibition of human MEKK2 at 1 uM using casein as substrate in presence of 33P-ATP by ProQinase assay.
The target in assay [9] is Interleukin-1 receptor-associated kinase 1 (Homo sapiens) (UniProt P51617). The experiment in a line: Inhibition of recombinant human N-terminal GST-tagged IRAK1 (1 to 712 residues) expressed in baculovirus infected Sf21 cells assessed as remaining activity at 1 uM using MBP as substrate incubated for 30 mins in presence of [gamma-33P]ATP by filter binding method relative to control.
Interleukin-1 receptor-associated kinase 1 (Homo sapiens), sequence (P51617 whole entry, looked up, the tested form may be a part): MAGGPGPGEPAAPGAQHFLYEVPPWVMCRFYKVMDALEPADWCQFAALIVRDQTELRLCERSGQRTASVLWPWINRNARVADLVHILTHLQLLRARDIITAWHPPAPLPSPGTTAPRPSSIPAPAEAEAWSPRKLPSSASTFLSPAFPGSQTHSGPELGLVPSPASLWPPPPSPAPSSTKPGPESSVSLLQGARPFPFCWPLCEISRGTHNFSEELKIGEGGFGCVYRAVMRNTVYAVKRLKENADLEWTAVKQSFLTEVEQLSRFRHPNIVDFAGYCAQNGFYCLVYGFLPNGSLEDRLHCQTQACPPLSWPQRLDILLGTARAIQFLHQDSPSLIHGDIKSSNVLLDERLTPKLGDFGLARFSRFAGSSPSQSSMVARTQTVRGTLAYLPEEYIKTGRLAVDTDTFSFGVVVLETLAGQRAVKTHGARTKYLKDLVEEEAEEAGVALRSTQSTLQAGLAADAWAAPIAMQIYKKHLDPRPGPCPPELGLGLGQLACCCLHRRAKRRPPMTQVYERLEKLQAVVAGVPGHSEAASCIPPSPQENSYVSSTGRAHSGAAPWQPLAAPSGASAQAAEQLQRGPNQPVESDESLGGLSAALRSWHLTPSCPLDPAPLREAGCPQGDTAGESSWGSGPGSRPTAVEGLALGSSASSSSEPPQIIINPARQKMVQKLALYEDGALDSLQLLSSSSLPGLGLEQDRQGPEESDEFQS

Assay [10] has as its target Serine/threonine-protein kinase PAK 6 (Homo sapiens) (UniProt Q9NQU5). Put plainly: Inhibition of human PAK6 at 1 uM using bio-4xCHKT as substrate in presence of 33P-ATP by ProQinase assay.
The target of assay [11] is Phosphatidylinositol 4-kinase alpha (Homo sapiens, UniProt P42356). The experiment in a line: Inhibition of PI4Kalpha (unknown origin) using D-myo-PtdIns as substrate incubated for 45 mins by ADP-Glo assay. The gist of the method:
(§1)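 PI4Kα: 1 nM enzyme, 72 μM ATP, 25 μM PtdIns. PI4Kβ: 2 nM enzyme, 220 μM ATP, 50 μM PtdIns. Reactions ran 45 min at ambient temperature; ADP-Glo reagent was added for 40 min, then detection reagent for 30 min, then luminescence was read.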

Assay [12] addresses Protein kinase C theta type (Homo sapiens) (UniProt Q04759). The experiment in a line: Inhibition of human PKCtheta at 1 uM using 3xChocktide-PKC as substrate in presence of 33P-ATP by ProQinase assay.
For assay [13], the target named is Eukaryotic translation initiation factor 2-alpha kinase 1 (Homo sapiens) (UniProt Q9BQI3). Put plainly: Inhibition of human HRI at 1 uM using casein as substrate in presence of 33P-ATP by ProQinase assay.
Assay [14] deals with Phosphatidylinositol 4-kinase beta (Homo sapiens, UniProt Q9UBF8). Put plainly: Inhibition of PI4Kbeta (unknown origin) using D-myo-PtdIns as substrate incubated for 45 mins by ADP-Glo assay. The gist of the method:
as §1
For orientation: ADP-Glo first removes unused ATP, then detects ADP through luciferase.

Assay [15] addresses Serine/threonine-protein kinase haspin (Homo sapiens) (UniProt Q8TF76). The experiment in a line: Inhibition of human GSG2 at 1 uM using histon H3 as substrate in presence of 33P-ATP by ProQinase assay.
Assay [16] has as its target Glycogen synthase kinase-3 beta (Homo sapiens) (UniProt P49841). Put plainly: Inhibition of human GSK3beta at 1 uM using RBER-CHKtide as substrate in presence of 33P-ATP by ProQinase assay.
Assay [17] addresses Ephrin type-A receptor 2 (Homo sapiens) (UniProt P29317). The experiment in a line: Inhibition of recombinant human N-terminal GST-tagged EPHA2 (591 to 976 residues) expressed in Escherichia coli assessed as remaining activity at 1 uM using Poly (Glu,Tyr) as substrate incubated for 30 mins in presence of [gamma-33P]ATP by filter binding method relative to control.
The target in assay [18] is Mitogen-activated protein kinase kinase kinase 14 (Homo sapiens) (UniProt Q99558). The experiment in a line: Inhibition of human NIK at 1 uM using RBER-CHKtide as substrate in presence of 33P-ATP by ProQinase assay.
Mitogen-activated protein kinase kinase kinase 14 (Homo sapiens), sequence (Q99558 whole entry, looked up): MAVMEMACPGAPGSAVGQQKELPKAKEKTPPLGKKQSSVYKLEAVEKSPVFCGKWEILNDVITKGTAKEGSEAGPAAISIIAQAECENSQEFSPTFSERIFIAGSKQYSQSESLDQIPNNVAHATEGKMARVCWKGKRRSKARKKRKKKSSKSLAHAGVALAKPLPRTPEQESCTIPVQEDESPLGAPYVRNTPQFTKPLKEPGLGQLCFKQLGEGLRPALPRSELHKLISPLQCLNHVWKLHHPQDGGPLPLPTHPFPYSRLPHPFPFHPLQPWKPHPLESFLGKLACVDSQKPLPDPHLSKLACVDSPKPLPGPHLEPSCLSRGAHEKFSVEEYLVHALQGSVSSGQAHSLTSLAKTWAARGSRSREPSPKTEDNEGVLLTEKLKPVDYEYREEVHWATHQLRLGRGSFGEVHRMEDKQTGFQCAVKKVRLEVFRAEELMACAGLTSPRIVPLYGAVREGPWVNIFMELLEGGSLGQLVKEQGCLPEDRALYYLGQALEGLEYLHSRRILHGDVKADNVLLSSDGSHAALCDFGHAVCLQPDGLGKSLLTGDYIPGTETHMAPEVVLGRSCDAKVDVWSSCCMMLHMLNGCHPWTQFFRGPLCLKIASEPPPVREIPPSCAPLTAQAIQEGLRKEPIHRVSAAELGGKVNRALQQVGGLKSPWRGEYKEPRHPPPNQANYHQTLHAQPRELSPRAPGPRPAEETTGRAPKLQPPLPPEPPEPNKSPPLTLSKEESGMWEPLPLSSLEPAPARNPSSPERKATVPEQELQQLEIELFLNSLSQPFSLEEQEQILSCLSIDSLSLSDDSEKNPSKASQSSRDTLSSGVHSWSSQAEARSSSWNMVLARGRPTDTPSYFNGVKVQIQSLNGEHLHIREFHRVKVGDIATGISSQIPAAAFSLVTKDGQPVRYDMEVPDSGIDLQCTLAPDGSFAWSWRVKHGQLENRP
Assay [19] concerns the target Tyrosine-protein kinase Fer (Homo sapiens) (UniProt P16591). Put plainly: Inhibition of human FER at 1 uM using polyEY as substrate in presence of 33P-ATP by ProQinase assay.
The target of assay [20] is Mitogen-activated protein kinase kinase kinase 1 (Homo sapiens) (UniProt Q13233). The experiment in a line: Inhibition of human MAP3K1 at 1 uM using bio-4xCHKT as substrate in presence of 33P-ATP by ProQinase assay.
Assay [21] addresses Protein kinase C zeta type (Homo sapiens) (UniProt Q05513). Put plainly: Inhibition of human PKCzeta at 1 uM using 3xChocktide-PKC as substrate in presence of 33P-ATP by ProQinase assay.
Assay [22] concerns the target Serine/threonine-protein kinase Nek2 (Homo sapiens) (UniProt P51955). The experiment in a line: Inhibition of recombinant human N-terminal His6-tagged NEK2A (1 to 445 residues) expressed in baculovirus infected Sf21 cells assessed as remaining activity at 1 uM using RFRRSRRMI as substrate incubated for 30 mins in presence of [gamma-33P]ATP by filter binding method relative to control.

Assay [23] deals with Dual specificity protein kinase TTK (Homo sapiens) (UniProt P33981). The experiment in a line: Inhibition of recombinant human N-terminal His6-tagged TTK (1 to 857 residues) expressed in baculovirus infected Sf21 cells assessed as remaining activity at 1 uM using RSRSRSRSRSRSRSR as substrate incubated for 30 mins in presence of [gamma-33P]ATP by filter binding method relative to control.

Assay [24] deals with Mitogen-activated protein kinase 3 (Homo sapiens) (UniProt P27361). The experiment in a line: Inhibition of recombinant human N-terminal GST-tagged ERK1 (2 to 379 residues) expressed in Escherichia coli assessed as remaining activity at 1 uM using MBP as substrate incubated for 30 mins in presence of [gamma-33P]ATP by filter binding method relative to control.

Receptor-type tyrosine-protein kinase FLT3 (Homo sapiens), sequence (P36888 whole entry, the tested form may be a part): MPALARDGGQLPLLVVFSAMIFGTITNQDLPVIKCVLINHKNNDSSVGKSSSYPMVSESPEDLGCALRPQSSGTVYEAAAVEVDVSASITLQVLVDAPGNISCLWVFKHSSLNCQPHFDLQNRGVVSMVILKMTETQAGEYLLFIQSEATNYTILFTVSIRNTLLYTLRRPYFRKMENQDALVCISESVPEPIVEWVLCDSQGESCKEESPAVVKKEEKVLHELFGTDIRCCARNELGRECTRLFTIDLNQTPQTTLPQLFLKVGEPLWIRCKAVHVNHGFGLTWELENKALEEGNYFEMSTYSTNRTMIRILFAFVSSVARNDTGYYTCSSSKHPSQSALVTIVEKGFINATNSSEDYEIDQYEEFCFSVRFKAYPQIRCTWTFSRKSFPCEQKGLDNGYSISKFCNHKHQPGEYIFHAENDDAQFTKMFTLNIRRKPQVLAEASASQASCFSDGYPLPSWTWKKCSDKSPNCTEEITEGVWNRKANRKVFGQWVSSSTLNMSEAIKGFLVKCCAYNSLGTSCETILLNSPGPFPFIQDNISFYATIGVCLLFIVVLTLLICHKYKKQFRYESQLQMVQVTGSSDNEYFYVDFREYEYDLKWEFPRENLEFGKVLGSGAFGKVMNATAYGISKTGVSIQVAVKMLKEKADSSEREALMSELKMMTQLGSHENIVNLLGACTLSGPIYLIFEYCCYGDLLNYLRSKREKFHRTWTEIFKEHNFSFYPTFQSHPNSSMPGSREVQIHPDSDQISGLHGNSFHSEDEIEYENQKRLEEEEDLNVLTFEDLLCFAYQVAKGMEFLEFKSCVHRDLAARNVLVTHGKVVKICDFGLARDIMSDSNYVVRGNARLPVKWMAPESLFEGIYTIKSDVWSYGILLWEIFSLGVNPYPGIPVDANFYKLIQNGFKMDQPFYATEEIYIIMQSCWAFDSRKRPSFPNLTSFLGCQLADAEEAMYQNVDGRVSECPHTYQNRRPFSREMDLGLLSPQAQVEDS
Protein kinase C theta type (Homo sapiens), sequence (Q04759 whole entry, looked up): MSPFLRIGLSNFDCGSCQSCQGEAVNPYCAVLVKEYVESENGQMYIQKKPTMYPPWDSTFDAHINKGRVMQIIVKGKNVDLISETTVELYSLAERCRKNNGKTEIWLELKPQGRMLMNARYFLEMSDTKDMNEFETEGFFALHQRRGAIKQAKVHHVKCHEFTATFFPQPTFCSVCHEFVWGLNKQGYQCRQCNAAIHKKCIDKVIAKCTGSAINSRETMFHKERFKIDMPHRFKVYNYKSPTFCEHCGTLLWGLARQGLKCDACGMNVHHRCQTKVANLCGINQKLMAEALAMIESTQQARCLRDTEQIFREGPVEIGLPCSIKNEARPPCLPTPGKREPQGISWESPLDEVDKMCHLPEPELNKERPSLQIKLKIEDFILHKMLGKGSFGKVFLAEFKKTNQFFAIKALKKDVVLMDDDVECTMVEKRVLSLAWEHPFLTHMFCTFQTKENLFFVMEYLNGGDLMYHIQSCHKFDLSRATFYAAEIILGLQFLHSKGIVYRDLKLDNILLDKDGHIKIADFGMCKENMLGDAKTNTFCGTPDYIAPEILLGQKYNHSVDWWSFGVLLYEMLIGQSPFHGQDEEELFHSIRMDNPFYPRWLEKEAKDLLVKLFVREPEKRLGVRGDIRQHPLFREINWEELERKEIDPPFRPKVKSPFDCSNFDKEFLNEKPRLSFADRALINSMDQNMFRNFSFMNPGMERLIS

`CC(C)(O)CNc1ncc(-c2ccnc(Nc3ccnc(Cl)c3)n2)c(CC2CC2)n1`: the inhibition entry in [1], in assay [3], in assay [4], in [5], in assay [6] and in assay [8] was “inactive” in each case. The inhibition result in assay [10], in assay [12], in [13], in assay [15], in [16] and in assay [18] was “inactive” throughout. Besides, the inhibition entry in assay [19], in [20] and in [21] was “inactive” each time. Moreover, the Activity in assay [2] amounted to 113%; in assay [7], 106%; in [9], 112%; in assay [17] it was 101%; in assay [22], 103%; in [23] it was 108%. In addition, the Activity in assay [24] was 108%. The figures for the IC50 in assay [11] and in assay [14] were 4.07 µM and 1070 nM, respectively.
